pEC50, pIC50: −log10 of the molar value. Activity calls are given as the source filed them. No cut-off for these calls is given here.
Experiments:
[1] = target: T1, Serine/threonine-protein kinase D1 (Homo sapiens, UniProt Q15139); test: Inhibition of PKD1 by TR-FRET assay
T1 sequence (Q15139 whole entry): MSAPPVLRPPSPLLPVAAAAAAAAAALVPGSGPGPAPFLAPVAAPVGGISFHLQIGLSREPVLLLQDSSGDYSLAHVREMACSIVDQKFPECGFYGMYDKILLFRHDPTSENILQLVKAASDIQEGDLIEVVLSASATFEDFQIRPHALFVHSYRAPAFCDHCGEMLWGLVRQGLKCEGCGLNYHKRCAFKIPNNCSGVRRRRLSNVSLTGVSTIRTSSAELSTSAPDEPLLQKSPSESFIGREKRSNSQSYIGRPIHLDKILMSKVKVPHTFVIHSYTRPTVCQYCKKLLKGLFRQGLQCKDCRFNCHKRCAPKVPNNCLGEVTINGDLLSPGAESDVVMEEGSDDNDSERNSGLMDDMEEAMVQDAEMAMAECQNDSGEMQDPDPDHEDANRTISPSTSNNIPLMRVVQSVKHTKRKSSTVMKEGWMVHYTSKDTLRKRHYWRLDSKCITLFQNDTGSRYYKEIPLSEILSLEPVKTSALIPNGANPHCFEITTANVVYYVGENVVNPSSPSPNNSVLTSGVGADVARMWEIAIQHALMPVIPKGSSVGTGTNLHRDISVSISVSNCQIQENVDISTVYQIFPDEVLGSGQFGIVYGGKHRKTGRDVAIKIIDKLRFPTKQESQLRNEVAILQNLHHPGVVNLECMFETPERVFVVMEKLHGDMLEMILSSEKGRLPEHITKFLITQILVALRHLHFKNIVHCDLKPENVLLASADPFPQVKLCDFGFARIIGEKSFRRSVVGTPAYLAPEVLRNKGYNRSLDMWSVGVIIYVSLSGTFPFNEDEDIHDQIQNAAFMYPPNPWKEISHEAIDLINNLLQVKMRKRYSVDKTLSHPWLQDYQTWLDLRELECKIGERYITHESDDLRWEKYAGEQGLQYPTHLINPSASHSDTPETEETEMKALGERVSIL
In short: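 Full-length wild-type PKD1 expressed and purified from Sf9 cells, 0.2 μg/mL, in 35 mM Tris-HCl pH 7.5, 5 mM MgCl2, 0.02% Tween-20, 20 μM ATP, 1 mM DTT. Reaction started with 2 μM biotinylated syntide-2 and run 50 min at room temperature. Stopped with EDTA plus europium anti-rabbit IgG, anti-phospho-syntide-2 antibody and streptavidin-APC. LANCE TR-FRET 665/615 ratio read after 1 h. 11-point curves in triplicate gave IC50.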

[2] = target: T1, Serine/threonine-protein kinase D1; test: Inhibition of PKD1 assessed as inhibition of HDAC5 neuclear export
In short: (§1)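 Neonatal rat ventricular myocytes infected with adenovirus encoding GFP-HDAC5 and plated on gelatin-coated wells. Cells exposed to compound and stimulated with PGF2α for 2 h, then fixed. Cytoplasmic versus nuclear GFP intensity quantified by high-content imaging.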

[3] = target: T2, Serine/threonine-protein kinase D2 (Homo sapiens, UniProt Q9BZL6); test: Inhibition of PKD2 by TR-FRET assay
T2 sequence (Q9BZL6 whole entry): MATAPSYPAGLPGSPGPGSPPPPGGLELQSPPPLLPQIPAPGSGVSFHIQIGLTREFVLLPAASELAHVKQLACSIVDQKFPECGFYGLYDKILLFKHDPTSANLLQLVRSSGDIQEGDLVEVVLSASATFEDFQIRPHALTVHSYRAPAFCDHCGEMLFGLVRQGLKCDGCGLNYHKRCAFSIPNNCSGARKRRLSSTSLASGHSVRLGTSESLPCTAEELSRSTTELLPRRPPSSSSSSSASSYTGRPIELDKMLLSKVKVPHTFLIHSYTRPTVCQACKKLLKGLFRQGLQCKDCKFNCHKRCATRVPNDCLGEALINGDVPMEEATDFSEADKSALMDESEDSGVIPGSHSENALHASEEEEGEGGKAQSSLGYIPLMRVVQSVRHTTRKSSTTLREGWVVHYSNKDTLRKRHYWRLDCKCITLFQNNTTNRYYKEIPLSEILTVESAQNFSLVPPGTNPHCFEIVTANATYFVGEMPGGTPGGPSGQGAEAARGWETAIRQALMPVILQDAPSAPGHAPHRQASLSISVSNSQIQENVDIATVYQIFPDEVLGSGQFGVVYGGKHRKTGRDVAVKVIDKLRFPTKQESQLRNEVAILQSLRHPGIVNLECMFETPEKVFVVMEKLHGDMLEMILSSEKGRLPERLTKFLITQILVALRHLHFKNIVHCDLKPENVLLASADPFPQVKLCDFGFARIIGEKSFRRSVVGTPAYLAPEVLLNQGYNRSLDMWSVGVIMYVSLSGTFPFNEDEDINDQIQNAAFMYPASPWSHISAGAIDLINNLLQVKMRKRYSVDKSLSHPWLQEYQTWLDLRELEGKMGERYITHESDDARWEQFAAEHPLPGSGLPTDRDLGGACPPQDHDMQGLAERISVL

[4] = target: Calcium/calmodulin-dependent protein kinase type II subunit beta (Homo sapiens) (UniProt Q13554); test: Inhibition of human CaMK2beta; details: concentration not given here
In short: (§2)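 Selectivity screen run externally (Invitrogen SelectScreen). Percent inhibition measured at 1 μM compound, mean of 2 measurements.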

[5] = target: T3, Calcium/calmodulin-dependent protein kinase type IV (Homo sapiens) (UniProt Q16566); test: Inhibition of human CaMK4; details: concentration not given here; in short: as §2
T3 sequence (whole entry): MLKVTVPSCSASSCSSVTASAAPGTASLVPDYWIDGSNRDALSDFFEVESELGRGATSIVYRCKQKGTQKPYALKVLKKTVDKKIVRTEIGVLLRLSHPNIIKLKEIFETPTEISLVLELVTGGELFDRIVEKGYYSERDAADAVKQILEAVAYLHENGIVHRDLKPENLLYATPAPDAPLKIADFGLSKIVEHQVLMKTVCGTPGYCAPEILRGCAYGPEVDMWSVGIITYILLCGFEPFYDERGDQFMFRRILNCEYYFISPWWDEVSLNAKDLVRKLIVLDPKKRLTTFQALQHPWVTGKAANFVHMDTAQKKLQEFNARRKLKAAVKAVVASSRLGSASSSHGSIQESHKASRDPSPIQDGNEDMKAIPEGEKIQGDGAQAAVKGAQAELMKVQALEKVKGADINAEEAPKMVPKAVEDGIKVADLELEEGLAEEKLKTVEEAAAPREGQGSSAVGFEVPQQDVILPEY

[6] = target: Serine/threonine-protein kinase MARK1 (Homo sapiens) (UniProt Q9P0L2); test: Inhibition of human MARK1; details: concentration not given here; in short: as §2
Sequence of Serine/threonine-protein kinase MARK1 (Homo sapiens) (Q9P0L2 whole entry, looked up): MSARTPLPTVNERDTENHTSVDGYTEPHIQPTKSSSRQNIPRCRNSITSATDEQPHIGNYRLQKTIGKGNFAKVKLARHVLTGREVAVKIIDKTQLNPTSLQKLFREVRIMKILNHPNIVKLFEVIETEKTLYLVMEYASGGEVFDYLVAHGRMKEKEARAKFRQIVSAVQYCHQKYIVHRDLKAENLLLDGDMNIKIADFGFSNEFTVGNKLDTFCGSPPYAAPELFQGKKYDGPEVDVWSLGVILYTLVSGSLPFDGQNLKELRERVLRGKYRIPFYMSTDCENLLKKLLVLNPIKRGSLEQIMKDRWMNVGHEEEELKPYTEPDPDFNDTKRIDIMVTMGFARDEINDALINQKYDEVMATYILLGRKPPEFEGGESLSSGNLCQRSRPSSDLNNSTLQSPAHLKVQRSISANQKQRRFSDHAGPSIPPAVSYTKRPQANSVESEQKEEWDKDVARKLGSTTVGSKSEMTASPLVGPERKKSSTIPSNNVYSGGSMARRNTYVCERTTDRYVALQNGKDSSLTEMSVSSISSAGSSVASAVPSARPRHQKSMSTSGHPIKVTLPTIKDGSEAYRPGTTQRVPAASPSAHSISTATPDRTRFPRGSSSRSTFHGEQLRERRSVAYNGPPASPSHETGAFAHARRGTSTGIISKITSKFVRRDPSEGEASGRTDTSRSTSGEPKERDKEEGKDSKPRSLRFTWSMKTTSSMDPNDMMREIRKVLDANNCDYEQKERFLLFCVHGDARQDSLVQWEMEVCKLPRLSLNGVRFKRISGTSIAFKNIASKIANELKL

[7] = AUC (0 to 8 hrs) in Dahl salt-sensitive rat at 50 mg/kg, sc; assay type: ADME, organism-based; parameters: time < 8 hr, dose 50 mg/kg, route subcutaneous; details: plasma
In short: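 Dahl salt-sensitive rats given 50 mg/kg sc in 10% 1 N HCl, 90% Captisol in pH buffer (10%). Plasma exposure followed over time to give AUC.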

Pkd1 (Rattus norvegicus) = Pkd1 (Rattus norvegicus) (UniProt Q9ERV0); test: Inhibition of PKD1 in rat ventricular myosyte assessed as inhibition of HDAC5 neuclear export; in short: as §1
Sequence of Pkd1 (Rattus norvegicus) (Q9ERV0 as listed by the source): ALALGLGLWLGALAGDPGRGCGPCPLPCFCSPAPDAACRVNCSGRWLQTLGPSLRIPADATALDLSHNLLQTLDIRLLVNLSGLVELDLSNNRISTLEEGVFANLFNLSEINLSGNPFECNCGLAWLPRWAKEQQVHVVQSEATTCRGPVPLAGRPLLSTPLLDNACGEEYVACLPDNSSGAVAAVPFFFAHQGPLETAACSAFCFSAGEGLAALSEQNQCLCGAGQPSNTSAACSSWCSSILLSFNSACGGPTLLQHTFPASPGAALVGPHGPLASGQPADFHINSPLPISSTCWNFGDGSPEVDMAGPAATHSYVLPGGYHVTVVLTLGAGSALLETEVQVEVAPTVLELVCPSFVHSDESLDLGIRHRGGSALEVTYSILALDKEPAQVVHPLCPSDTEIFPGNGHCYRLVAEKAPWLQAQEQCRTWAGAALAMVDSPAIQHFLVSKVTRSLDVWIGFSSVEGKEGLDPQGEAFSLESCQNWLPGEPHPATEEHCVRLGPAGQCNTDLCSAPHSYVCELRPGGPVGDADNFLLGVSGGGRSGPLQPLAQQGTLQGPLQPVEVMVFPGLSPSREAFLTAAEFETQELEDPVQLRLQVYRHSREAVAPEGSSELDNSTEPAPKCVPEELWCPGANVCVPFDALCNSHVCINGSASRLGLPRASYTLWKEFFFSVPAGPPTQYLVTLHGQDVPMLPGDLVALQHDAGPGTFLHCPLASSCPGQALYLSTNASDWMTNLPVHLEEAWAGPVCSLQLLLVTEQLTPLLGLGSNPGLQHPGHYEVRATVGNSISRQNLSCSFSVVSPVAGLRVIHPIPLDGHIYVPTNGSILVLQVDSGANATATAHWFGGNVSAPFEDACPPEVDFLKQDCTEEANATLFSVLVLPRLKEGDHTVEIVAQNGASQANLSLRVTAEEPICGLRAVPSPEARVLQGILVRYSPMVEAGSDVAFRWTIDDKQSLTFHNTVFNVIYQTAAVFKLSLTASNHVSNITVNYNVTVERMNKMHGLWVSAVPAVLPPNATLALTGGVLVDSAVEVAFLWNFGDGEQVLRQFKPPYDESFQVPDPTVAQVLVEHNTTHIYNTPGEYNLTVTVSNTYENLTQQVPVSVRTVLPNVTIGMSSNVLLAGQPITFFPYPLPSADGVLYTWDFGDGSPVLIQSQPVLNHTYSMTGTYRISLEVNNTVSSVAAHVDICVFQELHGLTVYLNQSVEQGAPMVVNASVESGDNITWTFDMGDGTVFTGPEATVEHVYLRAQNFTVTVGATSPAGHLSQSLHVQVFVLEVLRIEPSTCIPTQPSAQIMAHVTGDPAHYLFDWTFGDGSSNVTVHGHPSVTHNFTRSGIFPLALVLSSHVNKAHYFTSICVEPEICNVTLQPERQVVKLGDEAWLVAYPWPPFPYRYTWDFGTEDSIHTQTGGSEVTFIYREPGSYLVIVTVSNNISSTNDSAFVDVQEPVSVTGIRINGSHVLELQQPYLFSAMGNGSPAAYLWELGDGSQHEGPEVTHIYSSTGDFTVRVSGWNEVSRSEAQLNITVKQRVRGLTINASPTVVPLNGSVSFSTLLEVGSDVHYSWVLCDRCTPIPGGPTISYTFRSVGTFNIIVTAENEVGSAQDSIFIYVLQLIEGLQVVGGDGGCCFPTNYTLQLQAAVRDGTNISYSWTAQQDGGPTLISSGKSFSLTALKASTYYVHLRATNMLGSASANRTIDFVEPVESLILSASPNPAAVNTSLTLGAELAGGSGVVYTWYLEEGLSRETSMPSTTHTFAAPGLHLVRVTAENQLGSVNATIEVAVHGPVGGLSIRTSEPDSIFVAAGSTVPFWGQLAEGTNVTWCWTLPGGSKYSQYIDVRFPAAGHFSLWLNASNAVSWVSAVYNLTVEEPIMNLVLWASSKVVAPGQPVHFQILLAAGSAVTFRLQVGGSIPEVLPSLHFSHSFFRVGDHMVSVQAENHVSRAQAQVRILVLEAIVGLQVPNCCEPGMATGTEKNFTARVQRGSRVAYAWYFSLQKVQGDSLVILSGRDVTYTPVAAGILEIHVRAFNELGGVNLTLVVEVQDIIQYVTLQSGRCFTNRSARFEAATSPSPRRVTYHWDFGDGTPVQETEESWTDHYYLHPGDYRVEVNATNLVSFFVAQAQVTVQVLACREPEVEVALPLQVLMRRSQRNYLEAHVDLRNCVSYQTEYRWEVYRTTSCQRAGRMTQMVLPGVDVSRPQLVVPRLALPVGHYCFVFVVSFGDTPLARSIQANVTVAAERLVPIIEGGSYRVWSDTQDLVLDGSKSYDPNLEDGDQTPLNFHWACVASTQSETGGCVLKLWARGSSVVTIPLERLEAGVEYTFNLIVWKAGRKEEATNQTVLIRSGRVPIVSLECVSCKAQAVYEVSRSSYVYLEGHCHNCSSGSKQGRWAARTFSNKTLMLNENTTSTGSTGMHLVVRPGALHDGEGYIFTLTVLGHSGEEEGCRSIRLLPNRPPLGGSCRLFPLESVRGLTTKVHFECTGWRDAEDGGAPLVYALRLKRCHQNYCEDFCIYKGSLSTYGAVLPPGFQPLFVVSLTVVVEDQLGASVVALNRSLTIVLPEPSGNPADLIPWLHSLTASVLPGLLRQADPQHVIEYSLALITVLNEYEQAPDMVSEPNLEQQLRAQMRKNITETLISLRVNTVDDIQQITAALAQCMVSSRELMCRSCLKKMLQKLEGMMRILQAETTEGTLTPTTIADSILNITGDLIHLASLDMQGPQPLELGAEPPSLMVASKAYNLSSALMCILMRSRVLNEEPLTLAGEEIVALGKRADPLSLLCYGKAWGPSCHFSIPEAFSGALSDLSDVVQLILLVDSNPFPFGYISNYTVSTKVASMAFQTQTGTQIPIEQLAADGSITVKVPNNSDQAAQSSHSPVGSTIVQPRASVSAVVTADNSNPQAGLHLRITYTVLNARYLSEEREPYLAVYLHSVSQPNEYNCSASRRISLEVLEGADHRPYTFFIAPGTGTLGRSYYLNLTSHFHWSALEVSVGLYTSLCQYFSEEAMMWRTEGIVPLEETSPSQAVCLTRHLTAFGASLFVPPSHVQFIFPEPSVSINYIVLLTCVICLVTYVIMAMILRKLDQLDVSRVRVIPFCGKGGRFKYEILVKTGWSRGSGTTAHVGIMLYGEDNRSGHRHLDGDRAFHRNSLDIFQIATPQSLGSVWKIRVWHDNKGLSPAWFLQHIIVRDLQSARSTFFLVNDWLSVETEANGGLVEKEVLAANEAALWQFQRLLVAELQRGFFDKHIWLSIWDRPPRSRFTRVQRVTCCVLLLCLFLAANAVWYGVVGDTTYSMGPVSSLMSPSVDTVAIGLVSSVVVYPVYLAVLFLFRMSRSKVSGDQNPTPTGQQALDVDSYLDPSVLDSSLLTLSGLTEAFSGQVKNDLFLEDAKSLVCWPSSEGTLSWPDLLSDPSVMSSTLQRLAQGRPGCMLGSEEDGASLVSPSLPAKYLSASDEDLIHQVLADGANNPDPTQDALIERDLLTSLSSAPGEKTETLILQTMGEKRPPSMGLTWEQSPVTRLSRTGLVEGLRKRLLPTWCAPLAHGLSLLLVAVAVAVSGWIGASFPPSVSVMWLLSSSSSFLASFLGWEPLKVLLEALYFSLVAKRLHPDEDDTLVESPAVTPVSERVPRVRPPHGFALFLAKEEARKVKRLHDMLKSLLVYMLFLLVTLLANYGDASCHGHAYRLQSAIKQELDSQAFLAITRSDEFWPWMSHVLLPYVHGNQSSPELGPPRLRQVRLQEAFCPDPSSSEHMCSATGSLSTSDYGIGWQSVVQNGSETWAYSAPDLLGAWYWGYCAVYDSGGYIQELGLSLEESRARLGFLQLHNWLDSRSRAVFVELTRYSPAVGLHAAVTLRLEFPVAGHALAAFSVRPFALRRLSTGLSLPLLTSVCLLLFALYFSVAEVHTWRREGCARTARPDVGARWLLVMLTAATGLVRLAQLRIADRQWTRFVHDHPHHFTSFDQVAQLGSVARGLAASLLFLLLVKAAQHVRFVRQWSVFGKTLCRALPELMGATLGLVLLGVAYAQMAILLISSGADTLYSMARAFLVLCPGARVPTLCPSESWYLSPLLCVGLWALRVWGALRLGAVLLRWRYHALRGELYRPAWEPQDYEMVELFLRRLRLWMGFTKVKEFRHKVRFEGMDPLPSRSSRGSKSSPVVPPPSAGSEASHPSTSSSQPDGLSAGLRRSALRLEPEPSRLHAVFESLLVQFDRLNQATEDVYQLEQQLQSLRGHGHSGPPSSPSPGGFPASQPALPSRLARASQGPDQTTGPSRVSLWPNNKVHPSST

[8] = Drug level in Dahl salt-sensitive rat left ventricle at 5 mg/kg, sc qd; details: in vivo, read-out: Drug uptake

- pIC50 [1]: 9.00
- pEC50 [2]: 7.11
- pIC50 [3]: 8.05
- inhibition [4]: 3%
- inhibition [5]: 1%
- inhibition [6]: 24%
- AUC(0-t) at 8 h [7]: 25.8 µM·h
- inhibition (Pkd1 (Rattus norvegicus)): Active
- concentration [8]: 12 µM
SMILES: NC(=O)c1cc(-c2ccnc(NC3CCCCC3)c2)nc(N2CCNCC2)c1

From ChEMBL document CHEMBL1212911, “Identification of potent and selective amidobipyridyl inhibitors of protein kinase D” (J Med Chem, 2010)
